Data set [1] can be described thus: melting temperature; fluorescence melt of hairpins on a sequencing array, two-state fit, raised by 9.35 °C to match UV melts. As to conditions: sodium 0.088 M. An outline of the steps: (§1)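 Folding enthalpy and melting temperature were estimated with bootstrapped two-state fits and combined across four replicates by inverse-variance weighting, with fitted temperatures raised by 9.35 °C to match UV melts. The data were Cy3 fluorescence of library hairpins, with annealed Cy3 and quencher oligos, on a sequenced MiSeq flow cell in 50 mM Na-HEPES pH 8.0, 25 mM NaCl, imaged in 2.5 °C steps up to 60 °C and normalised to pre-quench Cy3 and control constructs.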

Data set [2] in a line: folding enthalpy; higher = less favourable; fluorescence melt of hairpins on a sequencing array, two-state fit. As to conditions: sodium 0.088 M. An outline of the steps:
as §1

For the sequence GCCCTCGGAAACGAGGAC (.(((((....))))).), the Tm in data set [1] turned out to be 50.3 °C. The folding enthalpy in data set [2] was -13.4 kcal/mol.
On to GCCCTGCCGAAAGGCGGC (((..(((....)))))), for which, in data set [1], the Tm was 54.9 °C. The folding enthalpy in data set [2] is -9.83 kcal/mol.
Taken in the same sequence, the figures for GCCCTGCGAAAGCACGGC (((.(((....))).))) were 52 °C and -39.6 kcal/mol.
Take GCCCTGCGAAAGCAGAGC ((.((((....)))).)): in data set [1], the Tm is 60.4 °C. The folding enthalpy in data set [2] was -18.8 kcal/mol.
As to GCCCTGCGAAAGCCGGGC ((((.((....)).)))), in data set [1], the Tm is 69 °C. The folding enthalpy in data set [2] was -32.9 kcal/mol.
Taken in the same sequence, the figures for GCCCTGCGAAAGCGGTGC ((.(.((....)).).)) were 48 °C and -20.2 kcal/mol.
Taken in the same sequence, the figures for GCCCTGCGAAAGCTAGGC (((..((....))..))) were 55.2 °C and -20.3 kcal/mol.
In the same order, the values of GCCCTGCGAAAGCTGAGC ((.(.((....)).).)) are 47.2 °C and -13.9 kcal/mol.
As to GCCCTTCGAAAGAATGGC (((.(((....))).))), in data set [1], the Tm was 47.4 °C. The folding enthalpy in data set [2] is -34.3 kcal/mol.
In the same order, the values of GCCCTTGGAAACGAGGGC (((((.(....).))))) are 57.5 °C and -41.4 kcal/mol.
Regarding GCCGAACGAAAGTTGGC (((.(((....)))))), the Tm in data set [1] turned out to be 57.2 °C. Moreover, the folding enthalpy in data set [2] is -32.3 kcal/mol.
Take GCCGAAGGAAACCTCGGC (((((.(....).))))): the Tm in data set [1] was 54.6 °C. For the same sequence, in data set [2], the folding enthalpy was -34.6 kcal/mol.
Taken in the same sequence, the figures for GCCGACCGAAAGGTGGC (((.(((....)))))) were 62 °C and -34 kcal/mol.
Taken in the same sequence, the figures for GCCGACGAAAGTCAGGC ((((((....))).))) were 64.1 °C and -39.5 kcal/mol.
Take GCCGACGAAAGTCATGGC ((((((....)))..))): the Tm in data set [1] turned out to be 51.6 °C. Moreover, the folding enthalpy in data set [2] is -34.5 kcal/mol.
Taken in the same sequence, the figures for GCCGACGAAAGTCCAGGC ((((((....)))..))) were 51.7 °C and -25.2 kcal/mol.
Turning to GCCGACGAAAGTCCGGC ((((((....))).))), the Tm in data set [1] came out at 61.2 °C. In data set [2], the folding enthalpy was -31.1 kcal/mol.
Regarding GCCGACGAAAGTCTGGC ((((((....))).))), the Tm in data set [1] stood at 58.2 °C. The folding enthalpy in data set [2] was -34.6 kcal/mol.
As to GCCGACGGAAACGCCAGC ((.(.((....)).).)), the Tm in data set [1] is 33.8 °C. Moreover, in data set [2], the folding enthalpy is -13.3 kcal/mol.
With GCCGACGGAAACGTCAGC ((.((((....)))).)), the Tm in data set [1] worked out at 49.6 °C. Also, the folding enthalpy in data set [2] is -23.6 kcal/mol.
Taken in the same sequence, the figures for GCCGACTCGAAAGAGGGC (((..(((....)))))) were 47.1 °C and -23.1 kcal/mol.
Taken in the same sequence, the figures for GCCGAGAAATCGGC (((((....))))) were 64.8 °C and -28.4 kcal/mol.
For GCCGAGCGAAAGCAGGGC (((..((....))..))), the Tm in data set [1] was 57.2 °C. Also, the folding enthalpy in data set [2] was -26.3 kcal/mol.
With GCCGAGCGAAAGCCCTGC ((.(.((....)).).)), in data set [1], the Tm was 33.5 °C. Further, the folding enthalpy in data set [2] is -13.7 kcal/mol.
For GCCGAGCGAAAGCCTGGC (((..((....))..))), in data set [1], the Tm is 62.6 °C. Also, the folding enthalpy in data set [2] is -17 kcal/mol.
In the same order, the values of GCCGAGCGAAAGCTGAGC ((..(((....)))..)) are 51.2 °C and -11.2 kcal/mol.
In the same order, the values of GCCGAGCGAAAGCTGCGC ((..(((....)))..)) are 56.4 °C and -17.8 kcal/mol.
In the same order, the values of GCCGAGGGAAACCTCAGC ((.((((....)))).)) are 43.1 °C and -23.7 kcal/mol.
As for GCCGATCCGAAAGGAGGC (((..(((....)))))), the Tm in data set [1] was determined as 52.7 °C. For the same sequence, the folding enthalpy in data set [2] was -36.8 kcal/mol.
In the same order, the values of GCCGATGGAAACATCGAC (.(((((....))))).) are 48 °C and -16.3 kcal/mol.
In the same order, the values of GCCGCACCGAAAGGTGGC (((..(((....)))))) are 53.5 °C and -8.56 kcal/mol.
GCCGCACGAAAGTGGGC (((.(((....)))))): the Tm in data set [1] stood at 62.8 °C. In addition, the folding enthalpy in data set [2] is -20.9 kcal/mol.
In the same order, the values of GCCGCAGCGAAAGCTGGC (((..(((....)))))) are 56.7 °C and -9.6 kcal/mol.
GCCGCAGGAAACTGCAGC ((.((((....)))).)): the Tm in data set [1] turned out to be 49 °C. Also, the folding enthalpy in data set [2] is -19 kcal/mol.
Take GCCGCCGAAAGGCGAGGC ((((((....)))..))): the Tm in data set [1] worked out at 60.6 °C. Also, the folding enthalpy in data set [2] was -14.4 kcal/mol.
In the case of GCCGCCGAAAGGCTAGGC ((((((....)))..))), the Tm in data set [1] was 60.5 °C. Also, the folding enthalpy in data set [2] was -27.9 kcal/mol.

Values taken from the array DNA melting data of Ke et al. (doi:10.1101/2024.01.08.574731).
